GASC1 inh – KDM4C (human) demethylase inhibition | GST-KDM4C 2-372, H3K9me3 peptide, LANCE TR-FRET | Q9H3R0 | 0.15% of 96,000 active | inhibition, % at 12.5 µM;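 active = mean replicate inhibition above about 25%, with at least 55% of replicates also reaching it, limit read from the data, passing the limit was not always enough; inconclusive = only one of those two conditions met; inactive = neither condition met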
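reagent = H3K9me3 peptide substrate, Fe(II), 2-oxoglutarate | system = GST-tagged GASC-1 (JMJD2C) catalytic fragment, aa 2-372 | amount = enzyme final amount 10 nM | read-out = Fall in 671/618 emission ratio as inhibition | medium = HEPES buffer, pH 7.5, plus ascorbate | schedule = 30 min reaction, 60 min detection, RT | measured by = LANCE TR-FRET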
IDH1 R132H inh – inhibitors of human IDH1 R132H. O75874. IDH1 R132H reductase, diaphorase/resazurin fluorescence, 60 min. inhibition, % at 10 µM. 0.18% of 70,000 active; in the data active = inhibition above about 34%; inconclusive = no clear call, values can overlap the other calls; inactive = below about 11%
Target sequence (O75874 whole entry R132H): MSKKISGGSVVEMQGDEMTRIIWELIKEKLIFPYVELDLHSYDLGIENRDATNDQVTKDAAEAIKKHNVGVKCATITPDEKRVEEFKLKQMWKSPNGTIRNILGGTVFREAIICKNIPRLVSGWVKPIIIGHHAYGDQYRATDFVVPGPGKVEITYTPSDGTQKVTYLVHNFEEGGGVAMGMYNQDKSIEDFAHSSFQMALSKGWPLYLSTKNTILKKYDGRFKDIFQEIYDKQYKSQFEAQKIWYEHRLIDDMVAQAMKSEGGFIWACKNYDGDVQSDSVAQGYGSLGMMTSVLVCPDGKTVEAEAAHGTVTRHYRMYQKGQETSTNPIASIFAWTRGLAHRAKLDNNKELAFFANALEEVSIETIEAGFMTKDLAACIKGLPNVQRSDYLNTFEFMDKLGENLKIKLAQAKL
Of the large screens only hits and unclear results are named; the others gave an inactive call; ! = a repeat was not active. Compounds with a hit are over-represented: about 0.22% of the library has one in this group of screens.

Cc1ccccc1S(=O)(=O)NCC[C@H]1CC[C@H](NC(=O)C2CCCCC2)[C@H](CO)O1	GASC1 inh 82.5, IDH1 R132H inh 88.3
O=S(=O)(Nc1cccnc1)c1cccc(S(=O)(=O)c2ccc(Cl)c(Cl)c2)c1	IDH1 R132H inh 47 (no result: GASC1 inh)
O=C(CN1CCOCC1)NCC[C@@H]1CC[C@H](NC(=O)c2ccc3c(c2)OCO3)[C@H](CO)O1	none
Cc1ccccc1NC(=O)CSc1n[nH]c(-c2ccncc2)n1	none (no result: GASC1 inh)
CC(C)(C)C1CCc2c(sc(NC(=S)NC(=O)c3cc4ccccc4o3)c2C(N)=O)C1 (configuration not stated)	none (no result: GASC1 inh)
COc1cc(S(=O)(=O)NC2CC(C)(C)NC(C)(C)C2)c(OC)cc1Br	none (no result: GASC1 inh)
C[C@H](CO)N1C[C@H](C)[C@@H](CN(C)C(=O)Nc2ccccc2)OCCCC[C@H](C)Oc2ccc(NS(=O)(=O)c3ccc(Cl)cc3)cc2C1=O	none (no result: IDH1 R132H inh)
OCC1(CO)COC(COc2ccccc2)=N1	none (no result: GASC1 inh)
C[C@@H]1CN([C@H](C)CO)S(=O)(=O)c2ccc(Br)cc2O[C@H]1CN(C)Cc1ccncc1	IDH1 R132H inh 42
COc1ccc(NC(=O)N(C)C[C@H]2OCc3cnnn3CCCC(=O)N([C@H](C)CO)C[C@@H]2C)c(OC)c1	none
C[C@@H]1CN([C@H](C)CO)C(=O)Cc2cc(NC(=O)NC3CCCCC3)ccc2O[C@@H]1CN(C)Cc1ccncc1	none (no result: GASC1 inh)
O=C(CCc1ccc(O)cc1)CC(O)CCc1ccc(O)c(O)c1 (configuration not stated)	IDH1 R132H inh 54.1 (no result: GASC1 inh)
N#Cc1cccc(-c2ccc(C3[C@H]4CNC[C@@H]3N4S(=O)(=O)c3ccc(F)cc3)cc2)c1 (some centres not stated)	GASC1 inh 35! (no result: IDH1 R132H inh)
C[C@H]1CN([C@@H](C)CO)C(=O)c2cc(C#Cc3ccncc3)cnc2O[C@@H]1CN(C)Cc1ccncc1	IDH1 R132H inh 37
CN(C)c1ccc2c(c1)[C@H]1C[C@H](CC(=O)NCC3CC3)O[C@@H](CO)[C@H]1O2	none
COc1ccc(NC(=O)Nc2ccc3c(c2)CC(=O)N([C@H](C)CO)C[C@H](C)[C@@H](CN(C)C(=O)Nc2ccccc2)O3)cc1	none
C/C=C/c1ccc2c(c1)O[C@@H](CN(C)Cc1ccncc1)[C@@H](C)CN([C@H](C)CO)S2(=O)=O	none
O=C(Cn1cnc([N+](=O)[O-])n1)Nc1ccc(N2CCOCC2)c(Cl)c1	none (no result: GASC1 inh)
CN(C)c1ccc2c(c1)[C@H]1C[C@@H](CC(=O)N3CCc4ccccc4C3)O[C@@H](CO)[C@H]1O2	none
COc1cc(/C=C/C(=O)CC(=O)/C=C/c2ccc(O)c(OC)c2)ccc1O	none (no result: GASC1 inh)
CCCN(C)C[C@H]1Oc2cc(/C=C/c3ccccc3)ccc2S(=O)(=O)N([C@H](C)CO)C[C@@H]1C	none
COc1ccccc1C#Cc1cnc2c(c1)C(=O)N([C@@H](C)CO)C[C@@H](C)[C@@H](CN(C)C)O2	none
COc1ccccc1S(=O)(=O)N[C@H]1CC[C@H](CCNC(=O)C2CCCC2)O[C@H]1CO	GASC1 inh 50.1, IDH1 R132H inh inconclusive
COc1ccc(N(C(=O)C2CCCCC2)S(=O)(=O)c2cc(OC)ccc2OC)cc1	none (no result: GASC1 inh)
CN1C(=O)c2cc(NC(=O)Nc3ccccc3Cl)ccc2OC[C@@H]2O[C@@H](CC(=O)O)CC[C@@H]21	none (no result: IDH1 R132H inh)
CN(C)c1ccc2c(c1)[C@H]1C[C@@H](CC(=O)NCc3ccccn3)O[C@@H](CO)[C@H]1O2	none
COCCNC(=O)C[C@H]1C[C@@H]2c3cc(N(C)C)ccc3O[C@@H]2[C@@H](CO)O1	GASC1 inh 46
O=C(NCC(F)(F)F)[C@@H]1[C@@H](CO)[C@@H]2Cn3c(ccc(-c4cccnc4)c3=O)[C@@H]2N1Cc1ccncc1	GASC1 inh 37.6 (no result: IDH1 R132H inh)
COCC(=O)N(C)C[C@H]1Oc2ncc(C#CC(C)(C)O)cc2C(=O)N([C@H](C)CO)C[C@H]1C	none
COc1ccc(-c2cnc3c(c2)C(=O)N([C@@H](C)CO)C[C@H](C)[C@@H](CN(C)C(=O)Cc2ccncc2)O3)cc1	IDH1 R132H inh 40.6
CC(C)CC#Cc1ccc2c(c1)O[C@@H](CN(C)C(=O)NC(C)C)[C@H](C)CN([C@@H](C)CO)S2(=O)=O	IDH1 R132H inh 36
COc1ccc(NC(=O)N(C)C[C@@H]2Oc3ccc(NC(=O)Nc4ccccc4)cc3CC(=O)N([C@@H](C)CO)C[C@H]2C)cc1	IDH1 R132H inh 58.6
C[C@@H]1CN([C@@H](C)CO)C(=O)c2cc(C#Cc3ccccc3)cnc2O[C@H]1CN(C)CC1CCOCC1	GASC1 inh 35
Cc1ccccc1Cn1ccc(NC(=O)c2nn3c(c2Cl)NC(c2ccccc2)CC3C(F)(F)F)n1 (configuration not stated)	none (no result: GASC1 inh)
C/C=C/c1ccc2c(c1)O[C@@H](CN(C)CCC)[C@@H](C)CN([C@@H](C)CO)S2(=O)=O	none
C[C@@H]1CN([C@@H](C)CO)C(=O)Cc2cc(NC(=O)NC3CCCCC3)ccc2O[C@H]1CN(C)Cc1ccncc1	IDH1 R132H inh 46.6
Cc1cccc(C)c1NC(=O)CN(c1ccc(Br)cc1)S(C)(=O)=O	none (no result: GASC1 inh)
C[C@H](CO)N1C[C@H](C)[C@H](CN(C)C(=O)C2CCCCC2)Oc2cc(-c3cncnc3)ccc2S1(=O)=O	none (no result: IDH1 R132H inh)
O=S(=O)(NC1CCN(Cc2ccc(OCCO)cc2)CC1)c1cc(Cl)ccc1Cl	IDH1 R132H inh 37 (no result: GASC1 inh)
CCCNC(=O)Nc1ccc2c(c1)OC[C@@H](C)N(C(=O)C1CCOCC1)C[C@H](C)[C@@H](OC)CN(C)C2=O	none
Cc1cc(I)ccc1NC(=O)CN(c1c(C)cccc1C)S(C)(=O)=O	none (no result: GASC1 inh)
C[C@H](CO)N1C[C@H](C)[C@@H](CN(C)C)Oc2cc(C#Cc3cccc(F)c3)ccc2S1(=O)=O	none
COc1ccc(CN(C)C[C@H]2Oc3ccc(NC(=O)C4CC4)cc3CC(=O)N([C@@H](C)CO)C[C@@H]2C)cc1	none
Cc1ccccc1-c1ccc2c(c1)O[C@H](CN(C)Cc1ccncc1)[C@@H](C)CN([C@@H](C)CO)S2(=O)=O	IDH1 R132H inh 45
Cc1ccccc1OC(C)c1nc(-c2ccccn2)no1 (configuration not stated)	none (no result: GASC1 inh)
CCCCCCC[C@@H](O)CC(=O)CCc1ccc(O)c(OC)c1	none (no result: GASC1 inh)
O=S(=O)(N[C@@H]1CCCN(Cc2cccc(OCCO)c2)C1)c1cc(Cl)ccc1Cl	none (no result: GASC1 inh)
O=C(CN1CCOCC1)NCC[C@H]1CC[C@H](NC(=O)c2ccc3c(c2)OCO3)[C@H](CO)O1	GASC1 inh 50, IDH1 R132H inh 61
COc1ccc(S(=O)(=O)N(C)C[C@H]2OCCCC[C@H](C)Oc3ccc(NC(=O)CCCN(C)C)cc3C(=O)N([C@H](C)CO)C[C@H]2C)cc1	GASC1 inh 45 (no result: IDH1 R132H inh)
C[C@@H]1CN([C@@H](C)CO)S(=O)(=O)c2ccc(C#Cc3ccncc3)cc2O[C@H]1CN(C)S(=O)(=O)c1ccccc1	none
COc1ccc(-c2cnc3c(c2)C(=O)N([C@H](C)CO)C[C@H](C)[C@@H](CN(C)C(=O)Cc2ccncc2)O3)cc1	none
COCC(=O)N(C)C[C@H]1Oc2ncc(C#CC(C)(C)O)cc2C(=O)N([C@@H](C)CO)C[C@H]1C	GASC1 inh 27
